Data from ChEMBL document CHEMBL1133378, “Synthesis and evaluation of daunorubicin-paclitaxel dimers” (Bioorg Med Chem Lett, 2000).

How the values were obtained:
Assay type in all cases: functional, cell-based
Conditions in all cases: Homo sapiens
MES-SA/Dx5 [1] = assay: The compound was evaluated for the growth inhibition of Dx5 cell lines using MTT assay.
Summary of the method: (§1)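 MTT assay: MES-SA (uterine tumor) or P-gp-overexpressing MES-SA/Dx5 cells seeded at 80,000 cells/mL, grown 24 h at 37 C in humidified 5% CO2, then drug-exposed at serial dilutions for 72 h. MTT (5 mg/mL stock in PBS) added for 3 h, formazan dissolved in 0.1 N HCl-isopropanol, absorbance read at 570 nm. IC50 from plotted data, mean of 8-16 determinations.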

MES-SA/Dx5 [2] = assay: The compound was evaluated for the growth inhibition of Dx5 w/PSC cell lines using MTT assay.; summary of the method: as §1
MES-SA = assay: The compound was evaluated for the growth inhibition of MES-SA uterine tumor cell lines using MTT assay.; summary of the method: as §1

SMILES	IC50 (MES-SA/Dx5 [1]) [µM]	IC50 (MES-SA/Dx5 [2]) [µM]	IC50 (MES-SA) [µM]
COc1cccc2c1C(=O)c1c(O)c3c(c(O)c1C2=O)C[C@@](O)(C(C)=O)C[C@@H]3OC1CC(NC(=O)c2ccccc2C(=O)NCCC(=O)O[C@@H]2C[C@@H]3OC[C@]3(OC(C)=O)C3[C@@H](OC(=O)c4ccccc4)[C@@]4(O)C[C@@H](OC(=O)[C@@H](O)[C@H](NC(=O)c5ccccc5)c5ccccc5)C(C)=C([C@H](OC(C)=O)C(=O)[C@]32C)C4(C)C)C(O)C(C)O1 (stereo partly specified)	16	0.036	0.099
COc1cccc2c1C(=O)c1c(O)c3c(c(O)c1C2=O)C[C@@](O)(C(C)=O)C[C@@H]3OC1CC(NC(=O)CCCC(=O)NCCC(=O)O[C@@H]2C[C@@H]3OC[C@]3(OC(C)=O)C3[C@@H](OC(=O)c4ccccc4)[C@@]4(O)C[C@@H](OC(=O)[C@@H](O)[C@H](NC(=O)c5ccccc5)c5ccccc5)C(C)=C([C@H](OC(C)=O)C(=O)[C@]32C)C4(C)C)C(O)C(C)O1 (stereo partly specified)	> 50	1.1	0.95
COc1cccc2c1C(=O)c1c(O)c3c(c(O)c1C2=O)C[C@@](O)(C(C)=O)C[C@@H]3OC1CC(NC(=O)c2ccc(C(=O)NCCC(=O)O[C@@H]3C[C@@H]4OC[C@]4(OC(C)=O)C4[C@@H](OC(=O)c5ccccc5)[C@@]5(O)C[C@@H](OC(=O)[C@@H](O)[C@H](NC(=O)c6ccccc6)c6ccccc6)C(C)=C([C@H](OC(C)=O)C(=O)[C@]43C)C5(C)C)cc2)C(O)C(C)O1 (stereo partly specified)	10	1	1
COc1cccc2c1C(=O)c1c(O)c3c(c(O)c1C2=O)C[C@@](O)(C(C)=O)C[C@@H]3OC1CC(NC(=O)CCCCC(=O)NCCC(=O)O[C@@H]2C[C@@H]3OC[C@]3(OC(C)=O)C3[C@@H](OC(=O)c4ccccc4)[C@@]4(O)C[C@@H](OC(=O)[C@@H](O)[C@H](NC(=O)c5ccccc5)c5ccccc5)C(C)=C([C@H](OC(C)=O)C(=O)[C@]32C)C4(C)C)C(O)C(C)O1 (stereo partly specified)	> 50		2.3
COc1cccc2c1C(=O)c1c(O)c3c(c(O)c1C2=O)C[C@@](O)(C(C)=O)C[C@@H]3OC1CC(NC(=O)CCC(=O)NCCC(=O)O[C@@H]2C[C@@H]3OC[C@]3(OC(C)=O)C3[C@@H](OC(=O)c4ccccc4)[C@@]4(O)C[C@@H](OC(=O)[C@@H](O)[C@H](NC(=O)c5ccccc5)c5ccccc5)C(C)=C([C@H](OC(C)=O)C(=O)[C@]32C)C4(C)C)C(O)C(C)O1 (stereo partly specified)	> 50		0.7
COc1cccc2c1C(=O)c1c(O)c3c(c(O)c1C2=O)C[C@@](O)(C(C)=O)C[C@@H]3O[C@H]1C[C@H](N)[C@H](O)[C@H](C)O1 [DAUNORUBICIN]	2	0.014	0.021
CC(=O)O[C@H]1C(=O)[C@@]2(C)C([C@H](OC(=O)c3ccccc3)[C@]3(O)C[C@H](OC(=O)[C@H](O)[C@@H](NC(=O)c4ccccc4)c4ccccc4)C(C)=C1C3(C)C)[C@]1(OC(C)=O)CO[C@@H]1C[C@@H]2O.COc1cccc2c1C(=O)c1c(O)c3c(c(O)c1C2=O)C[C@@](O)(C(C)=O)C[C@@H]3OC1CC(N)C(O)C(C)O1 (stereo partly specified) [MIXTURE OF DAUNORUBICIN AND PACLITAXEL]	1		0.011
CC(=O)O[C@H]1C(=O)[C@@]2(C)[C@H]([C@H](OC(=O)c3ccccc3)[C@]3(O)C[C@H](OC(=O)[C@H](O)[C@@H](NC(=O)c4ccccc4)c4ccccc4)C(C)=C1C3(C)C)[C@]1(OC(C)=O)CO[C@@H]1C[C@@H]2O [PACLITAXEL]	2.7	0.0003	0.0006
